The results in this text go back to BindingDB's records for doi:10.1016/j.ejmech.2020.112062 (Mansoura University, 2020).

Each structure is given as a SMILES string.

The target of the assay is Transcription factor p65 (Human, UniProt Q04206). As to the kind of experiment: Inhibition of NFkappaB p65 in human RPMI-8226 cells incubated for 2 hrs by ELISA. Put shortly:
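Target levels measured by ELISA kits in RPMI-8226 cells. Cells were seeded and grown 24 h at 37 °C, then exposed 72 h to a semi-log series of concentrations. Sample was incubated 2 h at 37 °C, followed by detection reagents A and B (1 h each), TMB substrate and stop solution, with OD read at 450 nm. IC50 was taken from sigmoidal dose-response nonlinear regression of % activity.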
In general terms: ELISA stands for enzyme-linked immunosorbent assay.

Chain of Transcription factor p65 (Q04206 whole entry): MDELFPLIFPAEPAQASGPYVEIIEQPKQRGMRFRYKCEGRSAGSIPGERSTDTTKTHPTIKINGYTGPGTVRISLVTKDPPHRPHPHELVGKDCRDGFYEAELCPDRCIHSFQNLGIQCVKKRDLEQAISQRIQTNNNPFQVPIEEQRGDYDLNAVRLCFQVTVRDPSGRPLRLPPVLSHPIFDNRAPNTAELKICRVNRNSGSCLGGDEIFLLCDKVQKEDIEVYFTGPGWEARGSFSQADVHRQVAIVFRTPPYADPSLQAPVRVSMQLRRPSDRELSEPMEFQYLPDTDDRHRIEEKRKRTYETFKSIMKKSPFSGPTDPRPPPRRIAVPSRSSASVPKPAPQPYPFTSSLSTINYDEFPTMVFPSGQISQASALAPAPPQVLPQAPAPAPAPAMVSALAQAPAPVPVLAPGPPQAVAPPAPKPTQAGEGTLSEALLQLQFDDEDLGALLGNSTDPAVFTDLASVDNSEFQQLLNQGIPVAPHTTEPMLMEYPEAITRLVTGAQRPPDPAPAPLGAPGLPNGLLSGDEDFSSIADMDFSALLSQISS

`COc1ccc(/C=C/C(=O)c2nnn(-c3ccc(Cl)cc3)c2C)cc1OC`: half-maximal inhibition (IC50) was put at 0.134 µM.
Take `COc1cc2ncnc(Nc3ccc(F)c(Cl)c3)c2cc1OCCCN1CCOCC1` [ZD1839]: the midpoint of inhibition, the IC50, lay at 0.055 µM. This IC50 lies about 2.4-fold lower than the previous one.

As a reminder, the IC50 is the concentration that gives 50% inhibition. A lower IC50 goes with inhibition by little substance.
